Published values of several laboratories.
Lines come from different studies, so protocols differ.
Target: Platelet-derived growth factor receptor beta (PDGFRB, Homo sapiens, UniProt P09619)

Structure (SMILES) | assay | conditions | measurement | result
CC(C)(C)c1nc2c(s1)c1nc(N)ncc1c1ccc(NS(=O)(=O)c3c(F)cccc3F)c(F)c12 | enzyme activity, inhibitor, radiometric | 1 µM | remaining activity | 105%
CN(C)c1ncnc(-c2ccc3nc(Nc4cc(CN5CCN(C(=O)CC(F)(F)F)CC5)ccn4)[nH]c3c2)c1Cl | cell-free assay, competition with immobilised ligand | 1 µM | remaining binding | 100%
CS(=O)(=O)Nc1cccc(-c2csc(NC(=O)CSc3nc4nccnc4c(=O)n3CCc3ccccc3)n2)c1 | enzyme activity, inhibitor | 10 µM | inhibition | 7%
O=C1NC(=O)c2cc(Nc3ccc(F)cc3)c(Nc3ccc(F)cc3)cc21 | cell-free assay | 0.5 µM | remaining signal | 93.9%
Cc1ccc(Nc2nccc(N(C)c3ccc4c(C)n(C)nc4c3)n2)cc1S(N)(=O)=O | enzyme activity, inhibitor | 0.3 µM | inhibition | 64%
CCCOc1ccc([C@@H]2[C@@H](C(=O)O)[C@H](c3ccc4c(c3)OCO4)CN2CC(=O)Nc2c(CC)cccc2CC)cc1 | cell-free assay, competition with immobilised ligand | 1 µM | remaining binding | 100%
Cc1ccc(C(=O)Nc2ccc(CN3CCN(C)CC3)c(C(F)(F)F)c2)cc1C#Cc1cnc2cccnn12 | enzyme activity, inhibitor | 23.5 nM | remaining activity | 1.6%
CN(C)c1ccc(C=C2C(=O)Nc3ccccc32)cc1 | enzyme activity, inhibitor | 0.5 µM | remaining activity | 85.8%
O=[N+]([O-])c1cccc2[nH]c(CNc3nc(N4CCOCC4)nc4c3ncn4-c3ccsc3)nc12 | binding, competition with immobilised ligand | 10 µM | binding vs control | 8.2%
Cc1sc(C(=O)NC2COC2)cc1-n1cc(NC(=O)Nc2c(F)cccc2Cl)cn1 | enzyme activity, inhibitor | 10 µM | remaining activity | 97.9%
CS(=O)(=O)N1CCCC(NC(=O)[C@H](CCC2CCCCC2)NC(=O)c2ccc(CNc3ncnc4c3nnn4-c3ccccc3)cc2)C1 (stereo partly shown) | cell-free assay, competition with immobilised ligand | 0.1 µM | remaining binding | 86%
COc1cc2ncnc(Nc3ccc(Oc4ccccc4)cc3C)c2cc1OC | enzyme activity, inhibitor | 1 µM | inhibition | 2%
Cc1cc(NC(=O)c2cccc3cc(-c4cccc5[nH]nc(N)c45)ccc23)ccc1F | enzyme activity, inhibitor | 0.1 µM | activity vs control | 101%
CCN(CC)CCNC(=O)c1c(C)[nH]c(/C=C2\C(=O)Nc3ccc(Cl)cc32)c1C | enzyme activity, inhibitor | 0.5 µM | remaining activity | 9.28%
Cc1[nH]c(/C=C2\C(=O)Nc3ccc(F)cc32)c(C)c1C(=O)N[C@H]1CCN(C(=O)N(C)C)C1 | enzyme activity, inhibitor | 1 µM | remaining activity | 18%
Cn1nc(C(F)(F)F)cc1-c1cnc(N2CCc3cc(S(=O)(=O)Nc4c(F)cc(Cl)cc4F)cc(N4CCCC4=O)c32)nc1 | cell-free assay, competition with immobilised ligand | 1 µM | remaining binding | 90%
CNC(=O)c1cc(Oc2ccc(NC(=O)Nc3ccc(Cl)c(C(F)(F)F)c3)cc2)ccn1 | cell-free assay | 0.5 µM | remaining signal | 12%
Cn1nc(C(=O)NCc2ccc(C(=O)O)cc2)cc1-c1ccc2[nH]ccc2c1 | cell-free assay, competition with immobilised ligand | 0.1 µM | remaining binding | 96%
Cc1ccc(NC(=O)c2ccc(C)c(C(F)(F)F)c2)cc1C#Cc1nn(C2CCC(O)CC2)c2ncnc(N)c12 (stereo not shown) | cell-free assay | 10 µM | remaining signal | 87%
